Experiments:
MAC15A [1] = test: Ratio of cytotoxic to that of antiplasmodial activity was determined; format: functional, Mus musculus
Plasmodium falciparum [2] = test: In vitro antiplasmodial activity for Plasmodium falciparum; format: functional, organism-based
How it was run: (§1)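 P. falciparum K1 ring-stage cultures in human A+ erythrocytes (RPMI 1640, A+ serum, glucose), at 2.5% hematocrit and 1% parasitemia. Two-fold serial dilutions in duplicate, final DMSO ≤0.5%. Incubated 48 h at 37 °C under 93% N2/3% O2/4% CO2. Growth read as parasite lactate dehydrogenase activity (APAD/NBT, 550 nm). IC50 by linear regression; at least three separate determinations.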

MAC15A [3] = test: Cytotoxicity against MAC15A mouse adenocarcinomas of the colon cells; format: functional, cell-based
How it was run: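 MTT assay. MAC15A cells were seeded at 2 × 10^3 per well and attached overnight at 37 °C, 5% CO2. Drugs were dissolved in DMSO and diluted in medium (max 0.1% DMSO), eight wells per concentration, 96 h exposure. MTT (0.5 mg/mL) was then added for 24 h. Formazan was dissolved in DMSO and read at 550 nm. Survival is relative to vehicle control; IC50 from triplicate experiments.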

[4] = Ionization constant for the compound; format: physicochemical
Plasmodium falciparum [5] = test: […] accumulation into acidic parasitic food vacuole at pH=5.5; format: functional
[6] = molecular target: T1, Histidine-rich protein PFHRP-II (Plasmodium falciparum) (UniProt P05227); test: Antiplasmodial activity as IC50 against Beta-hematin formation; format: functional
T1 sequence (whole entry): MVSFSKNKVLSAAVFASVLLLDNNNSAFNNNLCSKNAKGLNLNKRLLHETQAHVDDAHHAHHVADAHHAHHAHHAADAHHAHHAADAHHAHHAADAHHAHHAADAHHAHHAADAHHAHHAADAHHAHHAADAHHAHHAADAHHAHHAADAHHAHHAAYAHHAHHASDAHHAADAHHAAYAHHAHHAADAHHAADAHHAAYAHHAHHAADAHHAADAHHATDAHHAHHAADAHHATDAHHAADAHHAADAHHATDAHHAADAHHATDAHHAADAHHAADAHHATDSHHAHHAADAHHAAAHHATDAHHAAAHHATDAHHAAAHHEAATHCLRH
How it was run: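 β-Hematin inhibition (BHIA) assay: hemin (0.4 µmol/well) in DMSO with compound at 0.25–2 (or 4) molar equivalents to hemin, in triplicate. Final DMSO was 25%. Formation started with 8 M acetate buffer pH 5.0, then 37 °C for 18 h. The centrifuged pellet was dissolved in 0.1 M NaOH and read at 405 nm. BHIA50 is the drug equivalents relative to hemin giving 50% inhibition.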

Plasmodium falciparum [7] = test: Normalized IC50 as product of antiplasmodial IC50 and vacuolar accumulation IC50; format: functional, organism-based
Mus musculus [8] = test: In vivo antimalarial activity of compound against Plasmodium berghei was determined as suppression of parasitemia in mice (Mus musculus) at 50 mg/kg treated for 4 days; format: functional
Plasmodium falciparum [9] = test: […] accumulation into acidic parasitic food vacuole (pH=5.5) relative to Cryptolepine; format: functional
How it was run: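 Calculated from each compound's spectrophotometric pKa via a pH-trapping equation, assuming food-vacuole pH 5.5 and external pH 7.4. The result is expressed relative to cryptolepine's ratio. pKa came from UV spectra (0.05 mg mL-1) in at least seven buffers of pH 5.8–13.0, plus 0.1 M NaOH and 0.1 M HCl. pKa was taken as the midpoint of the λmax absorbance plot. Two experiments per compound.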

Mus musculus [10] = test: Mean survival time taken as number of days before illness due to Plasmodium berghei when mice (Mus musculus) treated with 50 mg/kg dose for 4 days; format: functional
How it was run: (§2)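 Peters' 4-day suppressive test in female BALB/c mice (18-20 g), five per group. Each mouse got 1 × 10^7 P. berghei ANKA-infected erythrocytes iv. Drug was given ip in 0.2 mL daily for 4 consecutive days. Survival time was the number of days before signs of malaria illness, compared with untreated infected controls.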

Plasmodium falciparum [11] = test: In vitro antiplasmodial concentration against multidrug-resistant Plasmodium falciparum K1; format: functional, organism-based; how it was run: as §1
Mus musculus [12] = test: In vivo antimalarial activity of compound against Plasmodium berghei in mice (Mus musculus) at dose of 50 mg/kg treated for 4 days; format: functional
Mus musculus [13] = species: Mus musculus; test: Mean survival time taken as number of days before illness due to Plasmodium berghei in untreated mice (Mus musculus); format: functional; how it was run: as §2
Mus musculus [14] = test: Mean survival time taken as number of days before illness due to Plasmodium berghei when mice (Mus musculus) treated with 25 mg/kg dose for 4 days; format: functional; how it was run: as §2
Mus musculus [15] = test: In vivo antimalarial activity of compound against Plasmodium berghei was determined as suppression of parasitemia in mice (Mus musculus) at 25 mg/kg treated for 4 days; format: functional
How it was run: (§3)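 Peters 4-day suppressive test in female BALB/c mice (18–20 g), five per group. Mice were infected iv with 1 × 10^7 P. berghei ANKA-infected erythrocytes. Drug was given ip daily for four consecutive days. Blood smears were taken on day 5, and % parasitemia suppression was calculated against untreated infected controls. Survival was recorded as days until signs of malaria illness.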

Mus musculus [16] = test: In vivo antimalarial activity of compound against Plasmodium berghei in mice (Mus musculus) at dose of 25 mg/kg treated for 4 days; format: functional; how it was run: as §3
Mus musculus [17] = test: Mean survival time taken as number of days before illness due to Plasmodium berghei when mice (Mus musculus) treated with 20 mg/kg dose for 4 days; c=toxic after the 2nd dose; format: functional, organism-based; design: dose 20 mg/kg
Mus musculus [18] = test: In vivo antimalarial activity of compound against Plasmodium berghei in mice (Mus musculus) at dose of 20 mg/kg treated for 4 days; c = toxic after 2nd dose; format: functional, organism-based; design: dose 20 mg/kg
Mus musculus [19] = species: Mus musculus; test: Mean survival time taken as number of days before illness due to Plasmodium berghei in […] mice (Mus musculus); c=toxic after the 2nd dose; format: functional, organism-based
Mus musculus [20] = test: In vivo antimalarial activity of compound against Plasmodium berghei was determined as suppression of parasitaemia in mice (Mus musculus) at 20 mg/kg treated for 4 days; c=toxic after the 2nd dose; format: functional, organism-based; design: dose 20 mg/kg

## C[n+]1c2ccc(Cl)c(Cl)c2cc2[nH]c3ccccc3c21.[Cl-]
MAC15A [1]
  Ratio: 21.7
Plasmodium falciparum [2]; Plasmodium falciparum
  IC50: 0.088 µM
MAC15A [3]; Mus musculus, MAC15A
  IC50: 1.91 µM

## C[n+]1c2ccc(Br)cc2cc2[nH]c3ccccc3c21
[4]
  pKa: 10.2
Plasmodium falciparum [5]
  Vascular accumulation ratio: 79.3
[6]
  BHIA50: 0.63

## C[n+]1c2ccccc2cc2[nH]c3ccccc3c21.O=S(=O)([O-])O
[4]
  pKa: 11.8
Plasmodium falciparum [5]
  Vascular accumulation ratio: 79.43
[6]
  BHIA50: 1.64

## C[n+]1c2ccccc2cc2[nH]c3c([N+](=O)[O-])cccc3c21.[Cl-]
Plasmodium falciparum [7]
  IC50: 6.85 µM
[4]
  pKa: 9.6
Plasmodium falciparum [5]
  Vascular accumulation ratio: 78.94
[6]
  BHIA50: 0.84

## Cc1ccc2cc3[nH]c4ccc(Br)cc4c3[n+](C)c2c1.[Cl-]
MAC15A [1]
  Ratio: 20
Plasmodium falciparum [2]; Plasmodium falciparum
  IC50: 0.26 µM
MAC15A [3]; Mus musculus, MAC15A
  IC50: 5.21 µM

## C[n+]1c2c(Cl)cccc2cc2[nH]c3ccccc3c21.[Cl-]
MAC15A [1]
  Ratio: 0.76
Plasmodium falciparum [2]; Plasmodium falciparum
  IC50: 4.69 µM
MAC15A [3]; Mus musculus, MAC15A
  IC50: 3.54 µM

## C[n+]1c2ccccc2cc2[nH]c3cc(Cl)ccc3c21.[Cl-]
MAC15A [1]
  Ratio: <8.15
Plasmodium falciparum [2]
  IC50: > 1 µM
MAC15A [3]; mac15a
  IC50: 8.15 µM

## C[n+]1c2cc(Cl)c(Cl)cc2cc2[nH]c3ccccc3c21.[Cl-]
MAC15A [1]
  Ratio: 9.33
Plasmodium falciparum [2]; Plasmodium falciparum
  IC50: 0.356 µM
MAC15A [3]; Mus musculus, MAC15A
  IC50: 3.32 µM

## COc1ccc2c(c1)cc1[nH]c3ccccc3c1[n+]2C.[Cl-]
Mus musculus [8]
  Suppression of parasitemia: 9.3%
Plasmodium falciparum [7]
  IC50: 0.95 µM
Plasmodium falciparum [9]
  Ratio: 1
MAC15A [1]
  Ratio: 4.54
Mus musculus [10]
  Mean survival time: 5 days
Plasmodium falciparum [2]; Plasmodium falciparum
  IC50: 0.95 µM
MAC15A [3]; Mus musculus, MAC15A
  IC50: 4.31 µM
Plasmodium falciparum [11]
  IC50: 0.95 µM
[4]
  pKa: 11.4
Mus musculus [12]
  Parasitemia: 12.08%
Mus musculus [13]
  Mean survival time: 5 days
Plasmodium falciparum [5]
  Vascular accumulation ratio: 79.43
[6]
  BHIA50: 1.96

## Cc1ccc2c(c1)cc1[nH]c3ccccc3c1[n+]2C.[Cl-]
MAC15A [1]
  Ratio: 9.81
Plasmodium falciparum [2]; Plasmodium falciparum
  IC50: 0.419 µM
MAC15A [3]; Mus musculus, MAC15A
  IC50: 4.11 µM

## C[n+]1c2ccccc2cc2[nH]c3cc(Cl)ccc3c21.[I-]
Mus musculus [13]
  Mean survival time: 9.6 days
Mus musculus [14]
  Mean survival time: 14 days

## C[n+]1c2ccc(F)cc2cc2[nH]c3ccc(Br)cc3c21.[Cl-]
MAC15A [1]
  Ratio: 21.4
Plasmodium falciparum [2]; Plasmodium falciparum
  IC50: 0.063 µM
MAC15A [3]; Mus musculus, MAC15A
  IC50: 1.35 µM

## C[n+]1c2ccc(Br)cc2cc2[nH]c3ccc([N+](=O)[O-])cc3c21.[Cl-]
MAC15A [1]
  Ratio: 14.7
Mus musculus [15]
  Suppression of parasitemia: 90.75%
Plasmodium falciparum [2]; Plasmodium falciparum
  IC50: 0.07 µM
MAC15A [3]; Mus musculus, MAC15A
  IC50: 1.03 µM
Mus musculus [16]
  Parasitemia: 1.34%
Mus musculus [13]
  Mean survival time: 6.4 days
Mus musculus [14]
  Mean survival time: 13 days

## C[n+]1c2ccc(F)cc2cc2[nH]c3ccccc3c21.[Cl-]
Mus musculus [8]
  Suppression of parasitemia: 55.1%
Plasmodium falciparum [7]
  IC50: 1.21 µM
Plasmodium falciparum [9]
  Ratio: 1
MAC15A [1]
  Ratio: 3.96
Mus musculus [10]
  Mean survival time: 5 days
Plasmodium falciparum [2]; Plasmodium falciparum
  IC50: 1.21 µM
MAC15A [3]; Mus musculus, MAC15A
  IC50: 4.79 µM
Plasmodium falciparum [11]
  IC50: 1.21 µM
[4]
  pKa: 11.2
Mus musculus [12]
  Parasitemia: 5.98%
Mus musculus [13]
  Mean survival time: 5 days
Plasmodium falciparum [5]
  Vascular accumulation ratio: 79.41
[6]
  BHIA50: 1.24

## C[n+]1c2ccc(Cl)cc2cc2[nH]c3ccccc3c21.[Cl-]
MAC15A [1]
  Ratio: 13.5
Plasmodium falciparum [2]; Plasmodium falciparum
  IC50: 0.166 µM
MAC15A [3]; Mus musculus, MAC15A
  IC50: 2.24 µM

## Cc1ccc2cc3[nH]c4ccccc4c3[n+](C)c2c1.[Cl-]
MAC15A [1]
  Ratio: 23.6
Plasmodium falciparum [2]; Plasmodium falciparum
  IC50: 0.149 µM
MAC15A [3]; Mus musculus, MAC15A
  IC50: 3.51 µM

## C[n+]1c2ccccc2cc2[n-]c3ccccc3c21.Cl [CRYPTOLEPINE HYDROCHLORIDE]
Mus musculus [17]
  Mean survival time: Toxic after second dose
MAC15A [1]
  Ratio: 8.98
Plasmodium falciparum [2]; Plasmodium falciparum
  IC50: 0.44 µM
MAC15A [3]; Mus musculus, MAC15A
  IC50: 3.95 µM
Mus musculus [18]
  Parasitemia: Toxic after second dose
Mus musculus [19]
  Mean survival time: Toxic after second dose
Mus musculus [20]
  Suppression of parasitemia: Toxic after second dose

## C[n+]1c2ccccc2cc2[nH]c3c([N+](=O)[O-])cc([N+](=O)[O-])cc3c21.[Cl-]
Plasmodium falciparum [7]
  IC50: 0.0065 µM
[4]
  pKa: 6.4
Plasmodium falciparum [5]
  Vascular accumulation ratio: 0.813
[6]
  BHIA50: 0.92

## C[n+]1c2cc(Cl)ccc2cc2[nH]c3ccc(Br)cc3c21.[Cl-]
MAC15A [1]
  Ratio: 30.8
Plasmodium falciparum [2]; Plasmodium falciparum
  IC50: 0.037 µM
MAC15A [3]; Mus musculus, MAC15A
  IC50: 1.14 µM

## C[n+]1c2cc(Cl)ccc2cc2[nH]c3ccccc3c21.[Cl-]
MAC15A [1]
  Ratio: 3.9
Plasmodium falciparum [2]; Plasmodium falciparum
  IC50: 0.448 µM
MAC15A [3]; Mus musculus, MAC15A
  IC50: 1.75 µM

## C[n+]1c2ccc(Cl)cc2cc2[nH]c3ccc(Br)cc3c21.[Cl-]
MAC15A [1]
  Ratio: 57.7
Mus musculus [15]
  Suppression of parasitemia: 91.85%
Plasmodium falciparum [2]; Plasmodium falciparum
  IC50: 0.03 µM
MAC15A [3]; Mus musculus, MAC15A
  IC50: 1.73 µM
Mus musculus [16]
  Parasitemia: 0.97%
Mus musculus [13]
  Mean survival time: 11.8 days
Mus musculus [14]
  Mean survival time: 15.4 days

## C[n+]1c2ccccc2c(Cl)c2[nH]c3cc(Cl)ccc3c21
Plasmodium falciparum [7]
  IC50: 12.9 µM
[4]
  pKa: 7.35
Plasmodium falciparum [5]
  Vascular accumulation ratio: 37.94
[6]
  BHIA50: 0.96
